# Biological target: T1, OR10J5 (Homo sapiens) (UniProt Q8NHC4)
# T1 sequence (whole entry): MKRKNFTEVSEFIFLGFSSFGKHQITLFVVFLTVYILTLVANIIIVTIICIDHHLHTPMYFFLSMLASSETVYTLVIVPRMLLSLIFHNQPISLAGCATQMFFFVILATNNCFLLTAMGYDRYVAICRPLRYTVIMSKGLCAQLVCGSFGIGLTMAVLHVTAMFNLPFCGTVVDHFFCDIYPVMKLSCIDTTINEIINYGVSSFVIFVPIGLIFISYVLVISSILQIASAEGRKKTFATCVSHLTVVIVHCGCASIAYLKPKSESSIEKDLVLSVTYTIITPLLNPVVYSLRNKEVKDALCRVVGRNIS
# Details: stereoisomer not certain
# Outline: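 Each receptor–molecule pair is labelled responsive or non-responsive (inactive) according to whether the original authors judged the measured signal statistically different from baseline. The data were taken from the main text and supplementary material of published papers and checked for typos and inconsistencies. Assay methods differed by source, with transient luciferase assays in mammalian cell lines being common.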
# 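Further: active if original authors judged signal statistically different from baseline.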
smiles,measurement,value
CCCCCC(=O)CC,odorant receptor agonist call,inactive
